Reference: ChEMBL document CHEMBL2417458, “New potent and selective polyfluoroalkyl ketone inhibitors of GVIA calcium-independent phospholipase A2” (Bioorg Med Chem, 2013)

Columns and labels:
[1] = molecular target: T1, Phospholipase A2 group V (Homo sapiens) (UniProt P39877); assay: Inhibition of human group 5 secretory PLA2 at 0.091 mole fraction in mixed-micelles by modified Dole assay
T1 sequence (whole entry): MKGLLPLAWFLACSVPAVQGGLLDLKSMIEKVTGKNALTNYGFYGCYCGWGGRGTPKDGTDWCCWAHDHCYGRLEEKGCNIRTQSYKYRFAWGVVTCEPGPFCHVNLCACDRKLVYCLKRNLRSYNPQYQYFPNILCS

[2] = molecular target: T2, Cytosolic phospholipase A2 (Homo sapiens) (UniProt P47712); assay: Inhibition of human group 4A cytosolic PLA2 treated in mixed-micelles by modified Dole assay
T2 sequence (whole entry): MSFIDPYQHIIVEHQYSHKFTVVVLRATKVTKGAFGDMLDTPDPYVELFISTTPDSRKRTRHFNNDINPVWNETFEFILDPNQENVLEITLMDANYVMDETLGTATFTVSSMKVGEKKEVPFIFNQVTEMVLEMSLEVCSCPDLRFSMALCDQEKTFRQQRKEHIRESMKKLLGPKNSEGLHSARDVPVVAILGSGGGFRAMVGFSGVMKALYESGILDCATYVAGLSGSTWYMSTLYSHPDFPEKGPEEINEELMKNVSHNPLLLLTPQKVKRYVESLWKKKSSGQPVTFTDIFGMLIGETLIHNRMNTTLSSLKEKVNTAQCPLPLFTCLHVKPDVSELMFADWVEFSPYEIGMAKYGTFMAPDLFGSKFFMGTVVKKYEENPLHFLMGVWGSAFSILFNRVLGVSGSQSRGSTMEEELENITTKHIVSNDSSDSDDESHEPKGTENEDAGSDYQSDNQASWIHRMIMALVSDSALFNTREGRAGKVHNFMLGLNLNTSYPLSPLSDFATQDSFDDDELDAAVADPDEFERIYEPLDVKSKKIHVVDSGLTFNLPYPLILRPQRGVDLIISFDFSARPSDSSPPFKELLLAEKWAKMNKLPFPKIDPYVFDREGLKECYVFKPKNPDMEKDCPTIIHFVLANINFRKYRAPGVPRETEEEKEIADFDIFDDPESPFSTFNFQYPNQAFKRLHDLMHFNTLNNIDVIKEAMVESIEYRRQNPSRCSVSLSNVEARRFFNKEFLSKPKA
Outline: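 Buffer was 100 mM HEPES pH 7.5 containing 90 μM CaCl2, 2 mM DTT and 0.1 mg/ml BSA. About 7 inhibitor mole fractions between 0.00091 and 0.091 were tested. XI(50) came from a symmetrical sigmoidal nonlinear fit of % inhibition versus log inhibitor.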

[3] = molecular target: T2, Cytosolic phospholipase A2 (Homo sapiens); assay: Inhibition of human group 4A cytosolic PLA2 at 0.091 mole fraction in mixed-micelles by modified Dole assay
Outline: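 Buffer was 100 mM HEPES pH 7.5 with 90 μM CaCl2, 2 mM DTT and 0.1 mg/ml BSA. Inhibitor was screened at 0.091 mole fraction. Values are average percent inhibition, and 25% or less was scored as no inhibition.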

[4] = molecular target: T3, 85/88 kDa calcium-independent phospholipase A2 (Homo sapiens) (UniProt O60733); assay: Inhibition of human group 6A calcium-independent PLA2 treated in mixed-micelles by modified Dole assay
T3 sequence (whole entry): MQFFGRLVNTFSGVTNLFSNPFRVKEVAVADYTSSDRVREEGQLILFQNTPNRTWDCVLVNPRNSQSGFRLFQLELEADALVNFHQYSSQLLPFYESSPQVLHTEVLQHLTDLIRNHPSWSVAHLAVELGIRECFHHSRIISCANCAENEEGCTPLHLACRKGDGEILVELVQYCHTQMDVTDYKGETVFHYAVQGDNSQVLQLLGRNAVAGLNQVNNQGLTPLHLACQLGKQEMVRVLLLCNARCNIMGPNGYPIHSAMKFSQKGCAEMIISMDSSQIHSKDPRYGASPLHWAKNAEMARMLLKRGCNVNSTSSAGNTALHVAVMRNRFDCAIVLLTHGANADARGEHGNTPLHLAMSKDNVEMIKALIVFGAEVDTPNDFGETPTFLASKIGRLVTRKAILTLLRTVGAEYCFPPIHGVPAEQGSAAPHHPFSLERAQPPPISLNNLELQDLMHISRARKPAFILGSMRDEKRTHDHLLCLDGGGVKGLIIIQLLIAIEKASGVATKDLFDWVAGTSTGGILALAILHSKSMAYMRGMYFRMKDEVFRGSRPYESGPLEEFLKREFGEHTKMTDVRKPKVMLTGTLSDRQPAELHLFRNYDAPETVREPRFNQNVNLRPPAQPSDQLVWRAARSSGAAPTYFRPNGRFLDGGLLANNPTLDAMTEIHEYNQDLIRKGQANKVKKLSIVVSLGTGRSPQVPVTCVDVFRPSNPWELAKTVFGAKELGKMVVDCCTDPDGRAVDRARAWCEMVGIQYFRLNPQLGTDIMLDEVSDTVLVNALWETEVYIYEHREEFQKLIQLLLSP
Outline: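 Typically 7 mole fractions from 0.00091 to 0.091 were tested. XI(50) is the inhibitor mole fraction giving 50% inhibition, from a symmetrical sigmoidal regression of % inhibition versus log concentration.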

[5] = molecular target: T3, 85/88 kDa calcium-independent phospholipase A2 (Homo sapiens); assay: Inhibition of human group 6A calcium-independent PLA2 at 0.091 mole fraction in mixed-micelles by modified Dole assay

Row | Structure (SMILES) | inhibition [1] | XI50 (mole fraction) [2] | inhibition [3] | XI50 (mole fraction) [4] | inhibition [5]
1 | O=C(CCCCc1ccc(-c2ccccc2)cc1)C(F)(F)F | 40.5% | 0.0074 | 96.5% | 0.0189 | 97.9%
2 | COc1ccccc1CCCCC(=O)C(F)(F)C(F)(F)F | 39.1% | – | 30.5% | 0.0263 | 95.5%
3 | O=C(CCCCc1ccc2c(c1)OCO2)C(F)(F)C(F)(F)F | 29.4% | – | 38.3% | 0.0019 | 99.5%
4 | O=C(CCCCc1ccc(F)cc1)C(F)(F)F | < 25% | – | 41.4% | 0.0002 | 98.5%
5 | O=C(CCCCc1ccc(-c2ccccc2)cc1)C(F)(F)C(F)(F)F | 38.3% | – | 72.6% | 0.0134 | 94.6%
6 | O=C(CCc1ccccc1-c1ccccc1)C(F)(F)C(F)(F)F | – | – | < 25% | – | 90.4%
7 | COc1ccc(CCCCC(=O)C(F)(F)F)c(OC)c1 | < 25% | – | 64.3% | – | 89.6%
8 | O=C(CCCCc1ccccc1)C(F)F | < 25% | – | < 25% | – | 87.4%
9 | O=C(CCCc1ccccc1)C(F)F | < 25% | – | < 25% | – | 86.5%
10 | O=C(CCCCc1ccc(F)cc1)C(F)(F)C(F)(F)F | 29.3% | – | < 25% | 0.0003 | 98.2%
11 | COc1ccc(CCCCC(=O)C(F)(F)F)cc1OC | < 25% | – | 28.8% | – | 62.5%
12 | O=C(CCCCc1ccc(C(F)(F)F)cc1)C(F)(F)F | 30.4% | – | 83.9% | 0.0002 | 99.9%
13 | COc1ccc2cc(CCCCC(=O)C(F)(F)C(F)(F)F)ccc2c1 | 63.1% | – | 54.7% | – | 92.5%
14 | COc1ccc(CCCCC(=O)C(F)(F)C(F)(F)F)cc1 | 32.8% | – | < 25% | 0.0001 | 99.8%
15 | O=C(CCCCc1cccc2ccccc12)C(F)(F)F | 31.9% | – | 77.4% | 0.0018 | 98.7%
16 | COc1ccc(CCCCC(=O)C(F)(F)F)cc1 | < 25% | – | 54.3% | 0.0001 | 99.8%
17 | O=C(CCCCc1cccc2ccccc12)C(F)(F)C(F)(F)F | 29.4% | – | 64% | 0.0034 | 96.4%
18 | COc1ccc2cc(CCCCC(=O)C(F)(F)F)ccc2c1 | 41.7% | – | 85.5% | – | 92.6%
19 | O=C(CCCCc1ccc(C(F)(F)F)cc1)C(F)(F)C(F)(F)F | 36.9% | – | 62.5% | 0.0003 | 98.9%
20 | O=C(CCCCc1cccc2ccccc12)C(F)(F)C(F)(F)C(F)(F)F | 57.8% | – | 60.4% | – | 76.7%
21 | O=C(CCCCc1ccc2c(c1)OCO2)C(F)(F)F | < 25% | – | 41.2% | 0.0025 | 98.7%
22 | COc1ccc(CCCCC(=O)C(F)(F)C(F)(F)F)cc1OC | < 25% | – | < 25% | – | 78.3%
23 | COc1ccc(CCCCC(=O)C(F)(F)C(F)(F)F)c(OC)c1 | 38.7% | – | 35.6% | 0.0553 | 95.6%
24 | O=C(CCc1ccccc1-c1ccccc1)C(F)(F)F | – | – | < 25% | – | 75%
25 | COc1ccccc1CCCCC(=O)C(F)(F)F | < 25% | – | 58.9% | – | 82.8%
